Assay results collected from several papers.
Protocols differ between the studies behind these lines.
MMP8: Neutrophil collagenase (MMP8, Homo sapiens, UniProt P22894)
CA2: Carbonic anhydrase 2 (CA2, Homo sapiens, UniProt P00918)

Compound | target | effect on | action | method | concentration | inhibition
CN(C)C(=O)COC(=O)Cc1ccc(OC(=O)c2ccc(NC(=N)N)cc2)cc1 | MMP8 | enzyme activity | inhibitor | – | 10 µM | 33%
O=C(Nc1cccnn1)N1CCN([C@@H]2CCOc3cc(C(F)(F)F)ccc32)CC1 | cGMP-dependent 3',5'-cyclic phosphodiesterase (PDE2A, Homo sapiens, UniProt O00408) | enzyme activity | inhibitor | – | 20 µM | 3%
C#Cc1n[nH]c2c(-c3cn(C(C)c4ccccn4)c(=O)[nH]c3=O)cc(F)cc12 (stereo not drawn) | Misshapen-like kinase 1 (MINK1, Homo sapiens, UniProt Q8N4C8) | enzyme activity | inhibitor | – | 1 µM | -10.4%
CC(C)=CCCC1(C)C=Cc2c(O)c3c(c(CC=C(C)C)c2O1)OC12C(=CC4CC1C(C)(C)OC2(C/C=C(/C)C(=O)O)C4O)C3=O (stereo not drawn) | N-lysine methyltransferase KMT5A (KMT5A, Homo sapiens, UniProt Q9NQR1) | cell-free assay | – | – | 10 µM | 7%
COc1cc(Nc2ncc(F)c(Nc3ccc4c(n3)NC(=O)C(C)(C)O4)n2)cc(OC)c1OC | Receptor-interacting serine/threonine-protein kinase 4 (RIPK4, Homo sapiens, UniProt P57078) | binding | – | – | 10 µM | 96%
COc1ccc(S(=O)(=O)N(CC(=O)NO)CC(C)C)cc1 | MMP8 | enzyme activity | inhibitor | – | 10 nM | 5%
COc1ccc(S(=O)(=O)N2CCCCC2)cc1C | Androgen receptor (AR, Homo sapiens, UniProt P10275) | ligand displacement | – | radioligand | 10 µM | < 30%
C[C@H](C(=O)N[C@H]1COc2ccccc2[C@@H]1S(C)(=O)=O)c1ccc(F)cc1 | CA2 | enzyme activity | inhibitor | – | 10 µM | 8%
O=C(O)Cc1ccccc1Nc1c(Cl)cccc1Cl | Histone acetyltransferase p300 (EP300, Homo sapiens, UniProt Q09472) | enzyme activity | inhibitor | mobility shift | 1.25 mM | > 50%
Cc1ncc(C)n2nc(/C=C/c3nc(N4CCCC4)cc(N4CCOCC4)n3)nc12 | 5-hydroxytryptamine receptor 1D (Htr1d, Rattus norvegicus, UniProt P28565) | ligand displacement | – | – | 10 µM | -1%
CCN(CC)CCCC[C@H](NC(=O)[C@H](CC(C)C)NC(=O)[C@H](C)NC(=O)[C@H](Cc1ccccc1)NC(=O)c1ccc(C(C)(C)C)cc1)C(=O)N[C@@H](CO)C(=O)OC | Delta-type opioid receptor (OPRD1, Homo sapiens, UniProt P41143) | ligand displacement | – | radioligand | 10 µM | 29%
Cn1cc(-c2cccc(N3CCc4c(sc5c4CC(C)(C)C5)C3=O)c2CO)cc(Nc2ccncn2)c1=O | Dual specificity mitogen-activated protein kinase kinase 6 (MAP2K6, Homo sapiens, UniProt P52564) | enzyme activity | inhibitor | – | 1 µM | 11%
CCOC(=O)c1ccc(OC(=O)CCCCCNC(=N)N)cc1 | MMP8 | enzyme activity | inhibitor | – | 10 µM | 7%
COCc1c(-c2cc3cc(C)cc(OC)c3s2)c2c(N)ncnn2c1CN1CCNC(=O)C1 | CA2 | enzyme activity | inhibitor | – | 10 µM | 44%
Cn1cc(-c2cc(F)cc(N3CCn4c(cc5c4CCCC5)C3=O)c2CO)cc(Nc2ccc(N3CCN(C4COC4)CC3)cn2)c1=O | G protein-coupled receptor kinase 3 (GRK3, Homo sapiens, UniProt P35626) | enzyme activity | inhibitor | – | 0.1 µM | 0%
